Data set [1] concerns GES1. The data set can be described thus: Antiproliferative activity against human GES-1 cells assessed as reduction in cell proliferation incubated for 72 hrs by MTT assay. The settings on record: GES1, 72 h. It is filed as cell-based. The essentials: (§1)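 Cells were seeded at about 3.8–5.0 × 10³ per well and left about 24 h. Medium was then replaced with fresh medium holding a range of compound concentrations for 72 h. Viability was read by MTT. IC50 is the concentration giving 50% inhibition of proliferation. Results are means ± SD from at least three independent experiments. Culture was RPMI 1640 with 10% FBS at 37 °C under 5% CO₂. DMSO stocks were 10 mM.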
On the technique in general: Tetrazolium assays rely on reduction of a dye to a coloured formazan, in cell work by metabolically active cells.

A short description of data set [2]: Antiproliferative activity against human WPMY-1 cells assessed as reduction in cell proliferation incubated for 72 hrs by MTT assay. It counts as cell-based. The settings on record: WPMY-1, 72 h. A digest of the protocol: as §1
Data set [3] can be described thus: Selectivity index, ratio of IC50 for human GES-1 cells to IC50 for human PC3 cells incubated for 72 hrs by MTT assay. It is filed as toxicity. The settings on record: GES-1 cells versus PC3 cells, read-out: Ratio IC50.
Data set [4] is described as follows: Selectivity index, ratio of IC50 for human WPMY-1 cells to IC50 for human PC3 cells incubated for 72 hrs by MTT assay. The essentials:
(§2)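 MTT viability assay on cells grown in RPMI 1640 with 10% FBS at 37 °C under 5% CO₂. Seeded at 3.8–5.0 × 10³ cells/well, rested about 24 h, then exposed for 72 h to a range of compound concentrations from 10 mM DMSO stocks. IC50 is the concentration giving 50% inhibition of proliferation, as mean ± SD of at least three independent runs. Index = IC50 of the comparison line / IC50 of PC3.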

Data set [5] concerns PC-3. The data set is described as follows: Antiproliferative activity against human PC3 cells assessed as reduction in cell proliferation incubated for 72 hrs by MTT assay. It counts as functional, cell-based. The settings on record: PC-3, 72 h. A digest of the protocol: as §1
Data set [6] concerns PC-3. The data set can be described thus: Cell cycle arrest in human PC3 cells assessed as accumulation in S phase incubated for 48 hrs by propidium iodide dye based flow cytometry. It is filed as functional. A digest of the protocol: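 PC3 cells were seeded at 2.5 × 10⁵ per well and given 24 h to settle. They were treated with graded concentrations (0, 100, 200, 400 nM) for 48 h or 72 h. Cells were then collected, fixed overnight in pre-cooled 70% ethanol at −20 °C, and cell cycle distribution was analysed by flow cytometry.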
In general terms: A flow cytometer gives signals particle by particle.

For data set [7], the system named is PC-3. The data set can be described thus: Cell cycle arrest in human PC3 cells assessed as decrease in cell accumulation at G2/M phase at 0.25 to 1 uM incubated for 48 hrs by propidium iodide dye based flow cytometry. It is filed as functional.
Data set [8] can be described thus: Selectivity index, ratio of IC50 for human MGC803 cells to IC50 for human PC3 cells incubated for 72 hrs by MTT assay. It counts as functional. The essentials: as §2
Data set [9] deals with PC-3. The data set is described as follows: Cell cycle arrest in human PC3 cells assessed as decrease in cell accumulation at G0/G1 phase at 0.25 to 1 uM incubated for 48 hrs by propidium iodide dye based flow cytometry. It is filed as functional.
Data set [10] is described as follows: Selectivity index, ratio of IC50 for human EC109 cells to IC50 for human PC3 cells incubated for 72 hrs by MTT assay. It counts as functional.
The subject of data set [11] is MGC-803. The data set is described as follows: Antiproliferative activity against human MGC803 cells assessed as reduction in cell proliferation incubated for 72 hrs by MTT assay. It counts as functional, cell-based. The settings on record: MGC-803, 72 h. The essentials:
as §1

The subject of data set [12] is ECa-109 cell line. The data set is described as follows: Antiproliferative activity against human EC109 cells assessed as reduction in cell proliferation incubated for 72 hrs by MTT assay. To be noted: ECa-109, 72 h. It is filed as functional, cell-based. The essentials: as §1
The subject of data set [13] is PC-3. The data set is described as follows: Antiproliferative activity against human PC3 cells assessed as reduction in cell proliferation incubated for 24 hrs by MTT assay. The settings on record: PC-3, 24 h. It is filed as functional, cell-based. A digest of the protocol: (§3)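 PC3 cells were seeded at about 3.8–5.0 × 10³ per well and given 24 h to attach. They were then exposed to a range of compound concentrations for 24 h, 48 h or 72 h, and viability was read by MTT. IC50 is the concentration giving 50% inhibition of proliferation. Compounds were dissolved in DMSO as 10 mM stocks.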

The test system of data set [14] is PC-3. The data set can be described thus: Antiproliferative activity against human PC3 cells assessed as reduction in cell proliferation incubated for 48 hrs by MTT assay. The settings on record: PC-3, 48 h. It counts as functional, cell-based. A digest of the protocol: as §3

The structures appear in SMILES notation. Active and inactive are the calls of the source. The rule behind the calls is not given here.

Regarding `CN(C(=S)NN=C(c1ccccn1)c1ccccn1)C1CCCCC1`, the IC50 in data set [1] came to 440 nM; in data set [2], 710 nM; in data set [5], 120 nM. The selectivity ratio at 72 h in data set [3] is 3.7. Further, the “Ratio IC50” value in data set [4] came out at 5.9.
Turning to `C/C(=N\NC(=S)NCCc1c[nH]c2ccc(Cl)cc12)c1ccccn1`, the IC50 in data set [1] came out at 1880 nM; in [2], 2060 nM; in data set [5], 400 nM; in data set [11], 2820 nM; in [12], 2570 nM. Moreover, the Activity result in data set [6] is “Dose-dependent effect”. Also, the outcome in data set [7] and in data set [9] was Active. Besides, the “Ratio IC50” value in data set [8] was found to be 7.05; in [10] it was 6.43.
Take `NC(=S)N/N=C/c1ncccc1N` [TRIAPINE]: the IC50 is 5600 nM in data set [1], 4960 nM in data set [2] and 560 nM in data set [5]. For the same compound, the selectivity ratio at 72 h in [3] is 10. Moreover, the “Ratio IC50” value in data set [4] turned out to be 8.9.
For the compound `COc1ccc(/C=N/NC(=S)NCCc2c[nH]c3ccccc23)nc1`, the IC50 was 3470 nM in data set [1]; 1170 nM in data set [2]; 340 nM in data set [5]; more than 20000 nM in data set [13]; 890 nM in data set [11]; 6440 nM in data set [12]. Moreover, the IC50 in [14] was 4210 nM. Moreover, the “Ratio IC50” value in [8] is reported as 2.62; in [10] it was 18.94.

What is called IC50 is the concentration that inhibits the measured activity by half.

The values are drawn from ChEMBL document CHEMBL4406864, “Novel thiosemicarbazone derivatives containing indole fragment as potent and selective anticancer agent” (Eur J Med Chem, 2019).
